Consider 3 compounds from publication PMC6944222 (Toxicological Sciences, 2019).

A short description of data set [1]: IVIVE of total hepatic intrinsic clearance. In kind it is in vitro ADME, human. Particulars: for Hepatic CLint_vivo: model estimated; for total CLint_vivo estimated with HLMs and cytosol (subcellular fraction): subcellular fraction-based IVIVE. Put shortly: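 Pooled human liver microsomes and cytosol from 150 adults (75 male, 75 female). […] In vitro CLint was scaled to the in vivo hepatic value using microsomal or cytosolic protein content and liver weight. Enzyme ontogeny was expressed as a fraction of adult expression.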

Data set [2] concerns expressed human CYP and CES enzymes. In kind it is in vitro ADME. Particulars: for total in vivo CLint estimated with expressed enzymes: expressed enzyme-based IVIVE; for metabolism profile (enzymes responsible): human hepatic CYP and CES enzymes.
For data set [3] the following is noted: stated as known, no reference given; cited from earlier work.
The conditions of data set [4]: ref Willemin et al. (2015); cited from earlier work.

On to `CC1(C)[C@H](C(=O)O[C@H](C#N)c2cccc(Oc3ccccc3)c2)[C@@H]1C=C(Br)Br` [DLM, deltamethrin], for which the “Hepatic CLint_vivo” value in data set [1] (person five) is 2066 L/h; in data set [1] (person four), 1282 L/h; in data set [1] (person one), 375 L/h; in data set [1] (person six), 2417 L/h; in data set [1] (person three) it was 565 L/h; in data set [1] (person two), 224 L/h. In data set [1], the “total CLint_vivo estimated with HLMs and cytosol (subcellular fraction)” value is 7,418 l/h/kg liver. In data set [2], the “total in vivo CLint estimated with expressed enzymes” value (“total in vivo CLint estimated” for short) is given as 36,782 l/h/kg liver. The “log Kow” value in data set [3] is 4.61.

For the compound `Cc1c(COC(=O)[C@@H]2[C@H](/C=C(\Cl)C(F)(F)F)C2(C)C)cccc1-c1ccccc1` (racemic) [Bifenthrin, bifenthrin], the “Hepatic CLint_vivo” value in data set [1] (person five) was 58 L/h; in data set [1] (person four), 36 L/h; in data set [1] (person one), 10 L/h; in data set [1] (person six) it was 67 L/h; in data set [1] (person three), 16 L/h; in data set [1] (person two) it was 5 L/h. Further, the “total in vivo CLint estimated” value in data set [2] is listed as 145 l/h/kg liver. For the same compound, the “metabolism profile (enzymes responsible)” value in data set [2] is “metabolized only by CYP enzymes”.

Regarding `CC1(C)[C@H](C(=O)OCc2cccc(Oc3ccccc3)c2)[C@@H]1C=C(Cl)Cl` [CPM, cis-permethrin], the “Hepatic CLint_vivo” value in data set [1] (person five) was 186 L/h; in data set [1] (person four), 115 L/h; in data set [1] (person one), 34 L/h; in data set [1] (person six), 217 L/h; in data set [1] (person three), 51 L/h; in data set [1] (person two), 20 L/h. Besides, in data set [1], the “total CLint_vivo estimated with HLMs and cytosol (subcellular fraction)” value is recorded as 6,68 l/h/kg liver. In addition, the “contribution of CES enzymes to human hepatic metabolism” value in data set [2] (IVIVE of expressed enzyme data) is “more than 70%”. In data set [2], the “total in vivo CLint estimated” value is 70,481 l/h/kg liver. In addition, in data set [2], the “metabolism profile (enzymes responsible)” value is “metabolized by CYP and CES enzymes”. In data set [3], the “log Kow” value is 6.1. Also, the “in vivo CLint in cryopreserved hepatocytes” value in data set [4] is reported as 60 l/h/kg liver.
